ChEMBL document CHEMBL3526115, “Differences in the pharmacokinetics of 4-amino-3-chlorophenyl hydrogen sulfate, a metabolite of resatorvid, in rats and dogs” (Drug Metab Dispos, 2012)

Columns and labels:
[1] = system: Canis familiaris; experiment: Unbound renal clearance in Beagle dog at 0.5 mg/kg, iv administered as bolus dose measured from 0 to 168 hrs by HPLC-based liquid scintillation counting analysis; format: ADME, organism-based, Canis lupus familiaris, Kidney; parameters: dose 0.5 mg/kg, route intravenous; details: in vivo
How it was run: (§1)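 After a 0.5 mg/kg iv bolus of [14C]M-III, urine was collected 0–24 h (rat) or 0–168 h (dog) and injected directly onto HPLC with fraction collection and scintillation counting. M-III in urine was derived from the urinary 14C excretion ratio and the [14C]M-III composition. CLrenal = urinary M-III amount / AUC0–24 h (rat) or AUC0–168 h (dog). Unbound CLrenal = CLrenal / free fraction.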

[2] = Unbound fraction in Crj:CD(SD)IGS rat plasma at 0.125 mg/hr, iv administered as continuous infusion by ultrafiltration method in presence of 62 mg/hr/kg probenecid; format: ADME, organism-based; details: with probenecid 62 mg/hr/kg (co-administered)
How it was run: (§2)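 Rats received a continuous iv infusion of [14C]M-III at 0.125 mg/rat/h, with probenecid co-infused at 16, 31 or 62 mg/h/kg or vehicle alone, for 5 h. Arterial plasma was sampled during infusion. CLtot = infusion rate / steady-state plasma M-III (120–180 min). Unbound fraction was measured by ultrafiltration of 5-h plasma (10,000 MWCO, 1500g, 37°C, 10 min). CLint = CLtot / unbound ratio.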

[3] = Drug uptake in Crj:CD(SD)IGS rat plasma at 0.5 mg/kg, iv administered as bolus dose after 5 mins by HPLC-based liquid scintillation counting analysis; format: ADME, organism-based; parameters: dose 0.5 mg/kg, route intravenous
How it was run: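 [14C]M-III in saline given as a single iv bolus at 0.5 mg/kg to male rats (tail-vein blood, 5 min–24 h) or male beagle dogs (cephalic-vein blood, 5 min–168 h). Heparinized plasma counted for radioactivity; M-III quantified by HPLC with fraction collection and liquid scintillation counting. C5 min read directly; terminal t1/2 by linear regression, kel = ln2/t1/2, Vd = dose/back-extrapolated C0, CLtot = dose/AUCinf. Mean ± S.D., n = 3.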

[4] = In vitro plasma protein binding in rat at 0.5 ug/ml by ultrafiltration method; format: ADME, cell-free; details: read-out: PPB (converted)
How it was run: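 [14C]M-III in saline was added to rat or dog plasma at final 0.5, 5 and 50 µg/ml. Plasma was ultrafiltered by centrifugation at 1500g and 37°C for 10 min, and 14C was measured in plasma and filtrate. Mean ± S.D., n = 3.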

[5] = system: Plasma; experiment: Plasma concentration in Beagle dog at 0.5 mg/kg, iv administered as bolus dose by HPLC based liquid scintillation counting analysis; format: ADME, organism-based, Canis lupus familiaris; parameters: dose 0.5 mg/kg, route intravenous; details: in vivo
[6] = system: Rattus norvegicus; experiment: Intrinsic total body clearance in Crj:CD(SD)IGS rat at 0.125 mg/hr, iv administered as continuous infusion by HPLC based liquid scintillation counting analysis in presence of 16 mg/hr/kg probenecid; format: ADME, organism-based; details: in vivo; how it was run: as §2
[7] = Drug recovery in Crj:CD(SD)IGS rat urine at 0.5 mg/kg, iv administered as bolus dose measured from 0 to 24 hrs by HPLC analysis; format: ADME, organism-based; parameters: dose 0.5 mg/kg, route intravenous; details: read-out: Drug recovery; how it was run: as §1
[8] = Total body clearance in Crj:CD(SD)IGS rat at 0.125 mg/hr, iv administered as continuous infusion by HPLC based liquid scintillation counting analysis in presence of 31 mg/hr/kg probenecid; format: ADME, organism-based; details: in vivo, with probenecid 31 mg/hr/kg; how it was run: as §2

Q: Which CL free [1] does the source give for `N[14c]1[14cH][14cH][14c](OS(=O)(=O)O)[14cH][14c]1Cl` here?
A: The CL free was 0.00351 L/h/kg.

Q: And the fraction unbound [2]?
A: The fraction unbound was 0.184.

Q: And the concentration at 5 min [3]?
A: Its concentration at 5 min is 2.29 µg/mL.

Q: And the fraction unbound at 0.5 ug/ml [4]?
A: The fraction unbound at 0.5 ug/ml was 0.075.

Q: What about the Cp [5] of the same compound?
A: The Cp was 2.5 µg/mL.

Q: What about the CL [6] of the same compound?
A: The CL was 3.23 L/h/kg.

Q: What about the dose excreted [7] of the same compound?
A: Its dose excreted is 76.9%.

Q: And the clearance [8]?
A: Its clearance is 0.141 L/h/kg.
